# Results reported in ChEMBL document CHEMBL1145694, “In vitro evaluation of antifungal properties of 8.O.4'-neolignans” (1997).
# Activity calls are given as the source filed them. No cut-off for these calls is given here.
# What was measured:
# [1] = tested on: Candida albicans; assay: Antifungal activity against Candida albicans ATCC 10231 up to 250 ug/mL by agar dilution method; type: functional, organism-based
# Summary of the method: (§1)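 Agar dilution in Saboureaud-chloramphenicol agar wells. Test agents from DMSO stocks were serially diluted twofold to final 0.10–250 µg/mL, with DMSO ≤2% final. Each well got 5 µL of yeast cell or spore suspension (spores at 10⁶ CFU/mL). Ketoconazole and amphotericin B served as positive controls, with a drug-free blank. Plates were held at 30 °C for 24, 48 or 72 h, set by control growth. MIC = lowest concentration with no visible growth.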
# [2] = tested on: Saccharomyces cerevisiae; assay: Antifungal activity against Saccharomyces cerevisiae ATCC 9763 up to 250 ug/mL by agar dilution method; type: functional, organism-based; summary of the method: as §1
# [3] = tested on: Cryptococcus neoformans; assay: Antifungal activity against Cryptococcus neoformans ATCC 32264 up to 250 ug/mL by agar dilution method; type: functional, organism-based; summary of the method: as §1
# [4] = tested on: Aspergillus niger; assay: Antifungal activity against Aspergillus niger ATCC 9029 up to 250 ug/mL by agar dilution method; type: functional, organism-based; summary of the method: as §1
# [5] = tested on: Aspergillus fumigatus; assay: Antifungal activity against Aspergillus fumigatus ATCC 26934 up to 250 ug/mL by agar dilution method; type: functional, organism-based; summary of the method: as §1
# [6] = tested on: Aspergillus flavus; assay: Antifungal activity against Aspergillus flavus ATCC 9170 up to 250 ug/mL by agar dilution method; type: functional, organism-based; summary of the method: as §1
# [7] = tested on: Microsporum canis; assay: Antifungal activity against Microsporum canis C112 after 15 days by agar dilution method; type: functional; conditions: 360 h
# Summary of the method: (§2)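 Dermatophytes were kept on Saboureaud dextrose agar slopes and subcultured every 15 days. Spore suspensions were set to 10⁶ CFU/mL, and 5 µL went into Saboureaud-chloramphenicol agar wells. Wells held twofold dilutions from DMSO stocks, final 0.10–250 µg/mL, DMSO ≤2%. Ketoconazole and amphotericin B were positive controls, with a drug-free blank. Incubation was at 30 °C for up to 15 days. MIC = lowest concentration with no visible growth.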
# [8] = tested on: Nannizzia gypsea; assay: Antifungal activity against Microsporum gypseum C115 after 15 days by agar dilution method; type: functional; conditions: 360 h; summary of the method: as §2
# [9] = tested on: Trichophyton mentagrophytes; assay: Antifungal activity against Trichophyton mentagrophytes ATCC 9972 after 15 days by agar dilution method; type: functional; conditions: ATCC 9972, 360 h; summary of the method: as §2
# [10] = tested on: Trichophyton rubrum; assay: Antifungal activity against Trichophyton rubrum C113 after 15 days by agar dilution method; type: functional; conditions: 360 h; summary of the method: as §2
# [11] = tested on: Epidermophyton floccosum; assay: Antifungal activity against Epidermophyton floccosum C114 after 15 days by agar dilution method; type: functional; conditions: 360 h; summary of the method: as §2
MIC [7],MIC [8],MIC [9],MIC [10],MIC [11],Compound,Activity [1],Activity [2],Activity [3],Activity [4],Activity [5],Activity [6]
250 µg/mL,250 µg/mL,> 250 µg/mL,250 µg/mL,250 µg/mL,C=CCc1ccc(OC(C)C(=O)c2ccc(OC)c(OC)c2)c(OC)c1 (racemic),inactive,inactive,inactive,inactive,inactive,inactive
20 µg/mL,50 µg/mL,100 µg/mL,> 250 µg/mL,5 µg/mL,C=CCc1cc(OC)c(O[C@H](C)[C@@H](O)c2ccc3c(c2)OCO3)c(OC)c1 (racemic),inactive,inactive,inactive,inactive,inactive,inactive
250 µg/mL,> 250 µg/mL,> 250 µg/mL,> 250 µg/mL,> 250 µg/mL,C=CCc1cc(OC)c(OC(C)C(=O)c2ccc(OC)c(OC)c2)c(OC)c1 (racemic),inactive,inactive,inactive,inactive,inactive,inactive
250 µg/mL,> 250 µg/mL,> 250 µg/mL,> 250 µg/mL,> 250 µg/mL,C=CCc1cc(OC)c(OC(C)C(=O)c2cc(OC)c(OC)c(OC)c2)c(OC)c1 (racemic),inactive,inactive,inactive,inactive,inactive,inactive
80 µg/mL,40 µg/mL,200 µg/mL,20 µg/mL,15 µg/mL,C=CCc1cc(OC)c(O[C@@H](C)[C@@H](O)c2ccc3c(c2)OCO3)c(OC)c1 (racemic),inactive,inactive,inactive,inactive,inactive,inactive
40 µg/mL,150 µg/mL,150 µg/mL,40 µg/mL,60 µg/mL,C=CCc1cc(OC)c(O[C@@H](C)[C@@H](O)c2ccc(OC)c(OC)c2)c(OC)c1 (racemic),inactive,inactive,inactive,inactive,inactive,inactive
> 250 µg/mL,250 µg/mL,> 250 µg/mL,> 250 µg/mL,> 250 µg/mL,C=CCc1cc(OC)c(OC(C)C(=O)c2ccc3c(c2)OCO3)c(OC)c1 (racemic),inactive,inactive,inactive,inactive,inactive,inactive

# The remaining lines, values behind:
Compound,MIC [7],MIC [8],MIC [9],MIC [10],MIC [11],Activity [1],Activity [2],Activity [3],Activity [4],Activity [5],Activity [6]
C/C=C/c1ccc(OC(C)C(=O)c2ccc(OC)c(OC)c2)c(OC)c1 (racemic),> 250 µg/mL,250 µg/mL,> 250 µg/mL,> 250 µg/mL,> 250 µg/mL,inactive,inactive,inactive,inactive,inactive,inactive
C=CCc1ccc(O[C@@H](C)[C@@H](O)c2ccc(OC)c(OC)c2)c(OC)c1 (racemic),20 µg/mL,60 µg/mL,40 µg/mL,20 µg/mL,25 µg/mL,inactive,inactive,inactive,inactive,inactive,inactive
C/C=C/c1ccc(O[C@H](C)[C@@H](O)c2ccc(OC)c(OC)c2)c(OC)c1 (racemic),50 µg/mL,50 µg/mL,150 µg/mL,20 µg/mL,70 µg/mL,inactive,inactive,inactive,inactive,inactive,inactive
C=CCc1cc(OC)c(O[C@H](C)[C@@H](O)c2ccc(OC)c(OC)c2)c(OC)c1 (racemic),150 µg/mL,50 µg/mL,150 µg/mL,80 µg/mL,40 µg/mL,inactive,inactive,inactive,inactive,inactive,inactive
C/C=C/c1ccc(OC(C)C(=O)c2cc(OC)c(OC)c(OC)c2)c(OC)c1 (racemic),> 250 µg/mL,> 250 µg/mL,> 250 µg/mL,> 250 µg/mL,> 250 µg/mL,inactive,inactive,inactive,inactive,inactive,inactive
C=CCc1cc(OC)c(O[C@@H](C)[C@@H](O)c2cc(OC)c(OC)c(OC)c2)c(OC)c1 (racemic),60 µg/mL,80 µg/mL,50 µg/mL,25 µg/mL,60 µg/mL,inactive,inactive,inactive,inactive,inactive,inactive
C=CCc1ccc(O[C@H](C)[C@@H](O)c2ccc(OC)c(OC)c2)c(OC)c1 (racemic),250 µg/mL,> 250 µg/mL,> 250 µg/mL,250 µg/mL,15 µg/mL,inactive,inactive,inactive,inactive,inactive,inactive
C/C=C/c1ccc(O[C@H](C)[C@@H](O)c2cc(OC)c(OC)c(OC)c2)c(OC)c1 (racemic),60 µg/mL,60 µg/mL,80 µg/mL,50 µg/mL,25 µg/mL,inactive,inactive,inactive,inactive,inactive,inactive
C/C=C/c1ccc(O[C@@H](C)[C@@H](O)c2cc(OC)c(OC)c(OC)c2)c(OC)c1 (racemic),> 250 µg/mL,> 250 µg/mL,> 250 µg/mL,125 µg/mL,50 µg/mL,inactive,inactive,inactive,inactive,inactive,inactive
C=CCc1cc(OC)c(O[C@H](C)[C@@H](O)c2cc(OC)c(OC)c(OC)c2)c(OC)c1 (racemic) [RHAPHIDECURSINOL B],50 µg/mL,150 µg/mL,50 µg/mL,25 µg/mL,50 µg/mL,inactive,inactive,inactive,inactive,inactive,inactive
C/C=C/c1ccc(O[C@@H](C)[C@@H](O)c2ccc(OC)c(OC)c2)c(OC)c1 (racemic) [VIROLIN],50 µg/mL,> 250 µg/mL,> 250 µg/mL,> 250 µg/mL,100 µg/mL,inactive,inactive,inactive,inactive,inactive,inactive
C[C@@H]1[C@H](O)[C@@H](C)/C=C/C=C/C=C/C=C/C=C/C=C/C=C/[C@H](O[C@@H]2O[C@H](C)[C@@H](O)[C@H](N)[C@@H]2O)C[C@@H]2O[C@](O)(C[C@@H](O)C[C@@H](O)[C@H](O)CC[C@@H](O)C[C@@H](O)CC(=O)O[C@H]1C)C[C@H](O)[C@H]2C(=O)O [AMPHOTERICIN B],–,–,–,–,0.3 µg/mL,–,–,–,–,–,–
CC(=O)N1CCN(c2ccc(OCC3COC(Cn4ccnc4)(c4ccc(Cl)cc4Cl)O3)cc2)CC1 (stereo not given) [KETOCONAZOLE],–,–,–,–,15 µg/mL,–,–,–,–,–,–
